KCNQ1 inh: inhibitors of human KCNQ1 channel, primary screen, cell-based, thallium flux, high-throughput; Potassium voltage-gated channel subfamily KQT member 1 (Homo sapiens), P51787; CHO-K1 KCNQ1, FluxOR thallium flux fluorescence; active compounds read high; B-score at 10 µM; actives 1.3% (n = 310,000);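 active = compounds whose thallium flux B-score, printed positive for inhibition, exceeds three library SD while starting fluorescence stays within three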;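 also: channel opened by potassium depolarization with thallium stimulus after 20 min compound exposure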
KCNK3 inh: human KCNK3 channel inhibitors, primary screen, CHO cells, FluxOR thallium flux, B-score | Potassium channel subfamily K member 3 (Homo sapiens), O14649 | FluxOR fluorescence; active compounds read low | B-score at 10 µM | actives 0.84% (n = 340,000) | AID 602410, 2012;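 active = B-score under library mean minus 4 SD, starting fluorescence ratio at most library mean plus 5 SD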;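 also: more negative B-score means stronger inhibition of thallium flux through KCNK3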
hERG protect: hERG rescue from dofetilide block, primary screen, cell-based, CHO-hERG, FluxOR thallium flux, dofetilide IC70. Voltage-gated inwardly rectifying potassium channel KCNH2 (Homo sapiens), Q12809. dofetilide IC70 present. activation (rescue from dofetilide block), less the hit threshold, % at 10 µM. actives 0.51% (n = 310,000);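 active = activation above the mean of controls blocked by dofetilide plus 5 SD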;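 also: thallium influx through hERG after potassium depolarization seen as dye fluorescence rise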
Cl transport mod: KCC2 cotransporter modulators, thallium flux, primary screen, cell-based, HEK293 KCC2, FluoZin-2 fluorescence, MLSMR; AID 1456, 2008; KCC2 cells, thallium flux FluoZin-2 fluorescence; actives 2.2% (n = 190,000); B-score of Tl+ flux slope (higher = more flux/activation; lower = inhibition) at 10 µM;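 active = thallium flux slope and its plate-corrected score both differing from the plate sample mean at a set confidence after two filtering rounds, in either direction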;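 also: slope of fluorescence scaled to starting intensity during 10 to 20 s after thallium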
KCNK9 inh: KCNK9 potassium channel inhibitors, primary screen, HEK293 cells, thallium flux; Potassium channel subfamily K member 9 (Homo sapiens), Q9NPC2; FluxOR thallium flux fluorescence; active compounds read low; B-score at 10 µM; actives 1.2% (n = 310,000);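 active = ratio B-score over 3 SD below the library mean, with starting fluorescence within 5 SD of its mean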;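 also: negative B-score means less thallium flux so channel inhibition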
KCNQ1 act: potentiators or activators of KCNQ1 channel, primary screen, cell-based, thallium flux, high-throughput; actives 0.35% (n = 310,000); Potassium voltage-gated channel subfamily KQT member 1 (Homo sapiens), P51787; CHO-K1 KCNQ1, thallium flux FluxOR fluorescence; active compounds read high; AID 2648, 2010; B-score at 10 µM;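 active = fluorescence ratio B-score, a plate-corrected score, at least three library SD, with initial intensity B-score within 5 SD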
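Assay system: CHO-K1 cells stably expressing KCNQ1. Medium: assay buffer for compound exposure, DMSO matched across wells. Timing: 37 °C overnight plating, 90-min dark dye load, 20-min compound pretreatment. Signal: kinetic FluxOR fluorescence, 10 s baseline plus 110 s post-stimulus.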
KCC2 secondary: KCC2 modulators in sodium-free buffer, confirmation, cell-based, HEK293 KCC2, thallium flux, secondary assay. shares compounds with Cl transport mod. FluoZin2 fluorescence; active compounds read high. normalised thallium flux (F/F0 slope) at 10 µM. actives 15% (n = 3,700). AID 1713, 2009;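 active = thallium flux slope above the same plate's solvent-only control mean plus 3 SD; inconclusive = the two replicate wells disagree; inactive = no significant difference from solvent-only control wells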
KCC2 bumet counter: thallium flux persisting under bumetanide in KCC2 cells, confirmation, counter-screen for KCC2 modulator project, cell-based, HEK293 KCC2, FluoZin2, secondary assay 3. actives 49% (n = 3,700). HEK293-KCC2 + bumetanide/ouabain; active compounds read high. shares compounds with Cl transport mod. normalized thallium flux at 10 µM;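 active = thallium entry rate above the same plate's blocked-transporter control wells by more than 3 SD; inconclusive = the two repeat wells disagree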;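 also: raw slope of fluorescence over initial fluorescence between 10 and 20 s after thallium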
KCC2 secondary2: KCC2 modulators without ouabain present, confirmation, cell-based, HEK293 KCC2, thallium flux, FluoZin2, secondary assay 2; thallium flux FluoZin2 fluorescence; actives lie on both sides; F/F0 rise rate, 10–20 s post-thallium; normalized thallium flux at 10 µM; actives 23% (n = 3,700); shares compounds with Cl transport mod;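 active = thallium flux slope more than 3 SD above or below the plate's solvent-only control mean, mostly below; inconclusive = the two repeat wells disagreed; inactive = no significant shift from solvent-only controls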;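 also: raw slope with 0.1% DMSO as baseline and bumetanide as block control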
HEK counter1: thallium flux modulation in parental HEK cells, confirmation, counter-screen for KCC2 modulator project, cell-based, counterscreen 1; shares compounds with Cl transport mod; HEK293 parental cells, thallium flux FluoZin2, ouabain; baseline-ratio fluorescence slope, 10–20 s after thallium; thallium flux rate (normalised fluorescence) at 10 µM; actives 46% (n = 3,700); AID 1716, 2009;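 active = thallium flux rate significantly above the same plate's solvent-only control wells, beyond their mean plus 3 SD; inconclusive = the two replicate wells gave conflicting results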
KCC2 retest ouab: KCC2 inhibitors and activators, ouabain retest, confirmation, HEK-KCC2 cells | shares compounds with Cl transport mod | HEK293-KCC2, thallium flux FluoZin2 fluorescence; bidirectional: low = inhibitor, high = activator | raw Tl+ flux slope (below DMSO = inhibition, above = activation) at 10 µM | actives 48% (n = 3,700) | AID 1717, 2009;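 active = thallium flux slope beyond 3 SD from same-plate DMSO control mean in most replicates, usually higher, sometimes lower; inconclusive = repeat tests gave conflicting results; inactive = no significant difference from controls in most replicates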;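 also: slope of initial-normalized fluorescence between seconds 10 and 20 after thallium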
HEK counter2: native HEK Tl+ uptake effects, second counter-screen – HEK cells, counterscreen 2, counter-screen for KCC2 modulator project, confirmation; shares compounds with Cl transport mod; HEK293 parental, thallium flux FluoZin-2 fluorescence slope; thallium flux slope at 10 µM; actives 33% (n = 3,700); AID 1718, 2009;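 active = thallium flux slope above the same plate's solvent-control mean plus 3 SD in both duplicate wells; inconclusive = duplicate wells that disagreed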;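 also: run without ouabain in cells lacking the KCC2 cotransporter; slope of fluorescence scaled to its starting value between 10 and 20 s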
KCNK9 inh conf: KCNK9 potassium channel inhibitors, confirmation, HEK293 cells, thallium flux, duplicate | inhibition, % at 10 µM | actives 43% (n = 4,900) | shares compounds with KCNK9 inh | FluxOR thallium flux fluorescence;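 active = thallium signal inhibited by more than 5 SD of the compound-free buffer control wells, on both duplicate plates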;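 also: 0% = assay buffer control wells without compound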
Kir21 sel: mouse Kir2.1 channel inhibition, confirmation, selectivity assay for KCNK9 modulator project, cell-based, HEK293, thallium flux; shares compounds with KCNK9 inh; Kir2.1 cells, FluxOR thallium flux fluorescence; inhibition, % at 10 µM; actives 4% (n = 4,900);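 active = thallium signal drop more than 5 SD beyond the mean of the no-compound control wells, seen in both duplicate plates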;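 also: signal is fluorescence rise after thallium addition divided by baseline fluorescence; plate controls were assay buffer only for no effect and full block by chlorpromazine control for full effect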
HEK293 Tl ctr: thallium flux in non-induced HEK293 cells, confirmation, counter-screen for KCNK9 inhibitor project, cell-based, second counter screen, non-induced KCNK9-HEK293. inhibition, % at 10 µM. shares compounds with KCNK9 inh. FluxOR thallium flux. actives 40% (n = 4,900);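 active = thallium signal drop beyond 5 SD of the untreated control mean, on both duplicate plates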;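 also: plate controls were buffer only IC0 wells for no effect and SID17386958 at its maximal inhibitory level for full effect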
* marks the source's active call; other numbers are inactive results. Most compounds without a hit are left out; they make up all but 4.1% or so of the library.

Screening Cc1nc(SCC(=O)NC(C)(C#N)C2CC2)c2c(-c3cccs3)csc2n1 (stereo not given) returned KCNQ1 inh inactive, KCNK3 inh inactive, hERG protect -12, Cl transport mod 5.1*, KCNK9 inh -11*, KCNQ1 act inactive, KCC2 secondary 0.011, KCC2 bumet counter 0.026*, KCC2 secondary2 0.03, HEK counter1 0.013*, KCC2 retest ouab 0.033*, HEK counter2 0.011*, KCNK9 inh conf 48%*, Kir21 sel inactive and HEK293 Tl ctr inactive.
For COc1ccc([C@H]2CC(=O)C=C(c3ccc4c(c3)sc3ccccc34)C2)cc1 the results were KCNK3 inh inactive.
Screening Cc1ccc(-c2csc3ncnc(SCc4ccc(C(=O)O)cc4)c23)cc1 returned KCNQ1 inh inactive, KCNK3 inh inactive, hERG protect 15*, Cl transport mod 140*, KCNK9 inh inactive, KCNQ1 act 33*, KCC2 secondary 0.0082, KCC2 bumet counter 0.12*, KCC2 secondary2 0.095*, HEK counter1 0.094*, KCC2 retest ouab 0.11*, HEK counter2 0.09*, KCNK9 inh conf inactive, Kir21 sel inactive and HEK293 Tl ctr inactive.
`CN(C)c1ccc(/C=N/n2c(-c3ccccc3Br)n[nH]c2=S)cc1` gave KCNQ1 inh inactive, KCNK3 inh inactive, hERG protect -3, Cl transport mod 5.8*, KCNK9 inh inactive, KCNQ1 act inactive, KCC2 secondary 0.011, KCC2 bumet counter 0.023*, KCC2 secondary2 0.031, HEK counter1 0.012*, KCC2 retest ouab inconclusive, HEK counter2 0.011, KCNK9 inh conf inactive, Kir21 sel inactive and HEK293 Tl ctr inactive.
O=C(NNC(=S)Nc1cccc(C(F)(F)F)c1)c1ccc(Cl)cc1Cl was read as KCNQ1 inh 8*, KCNK3 inh inactive, hERG protect -7, Cl transport mod 6.3*, KCNK9 inh inactive, KCNQ1 act inactive, KCC2 secondary 0.006, KCC2 bumet counter 0.027*, KCC2 secondary2 0.033, HEK counter1 0.021*, KCC2 retest ouab inconclusive, HEK counter2 0.022*, KCNK9 inh conf inactive, Kir21 sel inactive and HEK293 Tl ctr inactive.
